Measurements taken from ChEMBL document CHEMBL2401652 (J Med Chem, 2013).
Activity calls are given as the source filed them. The calls are words filed in the database; no cut-off is given here.

Key:
[1] = tested on: T98G; assay: Induction of apoptosis in human T98G cells assessed as procaspase-8 cleavage at 50 uM after 24 hrs by Western blot analysis; type: functional, cell-based
Procedure, shortened: (§1)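 Cells (1.5 × 10^6) exposed 24 h to compound (25 or 50 μM). 50 μg protein per lane resolved on 10% SDS-PAGE and transferred to nitrocellulose. Membrane blocked in 2% TBS-BSA, then probed with primary antibody overnight at 4 °C and HRP secondary. Detection by ECL, with β-actin as loading control. Untreated control run in parallel.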

[2] = tested on: PANC-1; assay: Downregulation of Bcl-xL expression in human PANC1 cells at 50 uM after 24 hrs by Western blot analysis; type: functional, cell-based
Procedure, shortened: (§2)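 Cells (1.5 × 10^6) treated 24 h at 25 or 50 μM; 50 μg protein per lane on 10% SDS-PAGE, nitrocellulose, 2% TBS-BSA block, primary antibody overnight at 4 °C, HRP secondary, ECL detection; β-actin loading control; untreated controls in parallel.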

[3] = tested on: PANC-1; assay: Cytotoxicity against human PANC1 cells assessed as growth inhibition after 24 hrs by MTT assay; type: functional, cell-based
Procedure, shortened: (§3)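 Log-phase cells (1 × 10^4 per well) treated 24 h with 0–30 μM at 37 °C, 5% CO2, in triplicate; MTT added for final 3 h; vehicle 0.15% ethanol; IC50 from three separate days, mean ± SE.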

[4] = tested on: A549; assay: Cytotoxicity against human A549 cells assessed as growth inhibition after 24 hrs by MTT assay; type: functional, cell-based; procedure, shortened: as §3
[5] = tested on: PANC-1; assay: Induction of apoptosis in human PANC1 cells assessed as procaspase-8 cleavage at 50 uM after 24 hrs by Western blot analysis; type: functional, cell-based; procedure, shortened: as §2
[6] = tested on: T98G; assay: Induction of apoptosis in human T98G cells assessed as procaspase-9 cleavage at 50 uM after 24 hrs by Western blot analysis; type: functional, cell-based; procedure, shortened: as §1
[7] = tested on: PANC-1; assay: Downregulation of total Bid expression in human PANC1 cells at 50 uM after 24 hrs by Western blot analysis; type: functional, cell-based; procedure, shortened: as §2
[8] = tested on: T98G; assay: Induction of apoptosis in human T98G cells assessed as PARP cleavage at 50 uM after 24 hrs by Western blot analysis; type: functional, cell-based; procedure, shortened: as §1
[9] = tested on: T98G; assay: Cytotoxicity against human T98G cells assessed as growth inhibition after 24 hrs by MTT assay; type: functional, cell-based; procedure, shortened: as §3
[10] = tested on: PANC-1; assay: Induction of apoptosis in human PANC1 cells assessed as procaspase-9 cleavage at 50 uM after 24 hrs by Western blot analysis; type: functional, cell-based; procedure, shortened: as §1
[11] = tested on: T98G; assay: Downregulation of total Bid expression in human T98G cells at 50 uM after 24 hrs by Western blot analysis; type: functional, cell-based; procedure, shortened: as §2
[12] = tested on: T98G; assay: Downregulation of Bcl-xL expression in human T98G cells at 50 uM after 24 hrs by Western blot analysis; type: functional, cell-based; procedure, shortened: as §2
[13] = tested on: K562; assay: Cytotoxicity against human K562 cells assessed as growth inhibition after 24 hrs by MTT assay; type: functional, cell-based; procedure, shortened: as §3
[14] = tested on: T98G; assay: Induction of apoptosis in human T98G cells assessed as procaspase-7 cleavage at 50 uM after 24 hrs by Western blot analysis; type: functional, cell-based; procedure, shortened: as §1
[15] = tested on: T98G; assay: Induction of apoptosis in human T98G cells assessed as induction of DNA damage at 20 uM after 24 hrs by comet assay relative to untreated control; type: functional
Procedure, shortened: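 T98G cells (1 × 10^5) treated 24 h with 0 or 20 μM. About 20000 cells embedded in 0.5% low-melting agarose and lysed overnight at 4 °C at pH 10. Alkaline electrophoresis (pH 13) for 30 min at 300 mA at 4 °C, then ethidium bromide staining. Tail length (nucleus centre to tail tip) from ≥20 comets, reported as mean ± SD.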

[16] = tested on: HCT-116; assay: Cytotoxicity against human HCT116 cells assessed as growth inhibition after 24 hrs by MTT assay; type: functional, cell-based; procedure, shortened: as §3
[17] = Binding affinity to DNA (unknown origin) at 100 uM after 2 hrs by UV-Vis absorption spectroscopic analysis
Procedure, shortened: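 DNA (100 μg/mL; stock 1.0 mg/mL in 50 mM Tris-HCl pH 7.5, 50 mM NaCl) with ligand fixed at 100 μM; incubated at 37 °C, then diluted six-fold; absorbance scanned 220–350 nm at 25 °C, 1 cm quartz cell; 260 nm band monitored.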

[18] = tested on: PANC-1; assay: Induction of apoptosis in human PANC1 cells assessed as procaspase-7 cleavage at 50 uM after 24 hrs by Western blot analysis; type: functional, cell-based; procedure, shortened: as §2
[19] = tested on: PANC-1; assay: Induction of apoptosis in human PANC1 cells assessed as PARP cleavage at 50 uM after 24 hrs by Western blot analysis; type: functional, cell-based; procedure, shortened: as §2
[20] = tested on: MIA PaCa-2; assay: Cytotoxicity against human MIAPaCa2 cells assessed as growth inhibition after 48 hrs by MTT assay; conditions: MIA PaCa-2, 48 h
[21] = tested on: T98G; assay: Induction of apoptosis in human T98G cells at 30 uM after 24 hrs by 7-AAD-based FACS flow cytometric analysis (reference value: 5.3%); type: functional
[22] = tested on: PANC-1; assay: Cytotoxicity against human PANC1 cells assessed as growth inhibition after 48 hrs by MTT assay; conditions: PANC-1, 48 h
[23] = tested on: T98G; assay: Cytotoxicity against human T98G cells assessed as growth inhibition at 50 uM by MTT assay; type: functional, cell-based; conditions: TDE = time-dependent effect
[24] = tested on: NCI-H23; assay: Cytotoxicity against human NCI-H23 cells assessed as growth inhibition after 48 hrs by MTT assay; conditions: NCI-H23, 48 h
[25] = tested on: HCT-116; assay: Cytotoxicity against human HCT116 cells assessed as growth inhibition after 48 hrs by MTT assay; conditions: HCT-116, 48 h
[26] = tested on: SW480; assay: Cytotoxicity against human SW480 cells assessed as growth inhibition after 48 hrs by MTT assay; conditions: SW480, 48 h
[27] = tested on: T98G; assay: Induction of apoptosis in human T98G cells at 30 uM after 24 hrs by dUTP-FITC staining-based TUNEL assay (reference value: 1.88%); type: functional
[28] = Cytotoxicity against human LN229 cells assessed as growth inhibition after 48 hrs by MTT assay; conditions: LN-229, 48 h
[29] = Cytotoxicity against human CEMC-7 cells assessed as growth inhibition after 48 hrs by MTT assay; conditions: CEMC-7, 48 h
[30] = Cytotoxicity against human U373MG cells assessed as growth inhibition after 48 hrs by MTT assay; conditions: U373 MG
[31] = tested on: ASPC1; assay: Cytotoxicity against human AsPC1 cells assessed as growth inhibition after 48 hrs by MTT assay; conditions: ASPC1, 48 h
[32] = tested on: REH; assay: Cytotoxicity against human REH cells assessed as growth inhibition after 48 hrs by MTT assay
[33] = tested on: MOLT-4; assay: Cytotoxicity against human MOLT4 cells assessed as growth inhibition after 48 hrs by MTT assay; conditions: MOLT-4, 48 h
[34] = tested on: T98G; assay: Cytotoxicity against human T98G cells assessed as growth inhibition after 48 hrs by MTT assay
[35] = tested on: HeLa; assay: Cytotoxicity against human HeLa cells assessed as growth inhibition after 48 hrs by MTT assay
[36] = Cytotoxicity against human Panc 10.05 cells assessed as growth inhibition after 48 hrs by MTT assay; conditions: Panc1005, 48 h
[37] = tested on: K562; assay: Cytotoxicity against human K562 cells assessed as growth inhibition after 48 hrs by MTT assay; conditions: K562, 48 h
[38] = tested on: MOLT-3; assay: Cytotoxicity against human MOLT3 cells assessed as growth inhibition after 48 hrs by MTT assay; conditions: MOLT-3, 48 h
[39] = tested on: PANC-1; assay: Induction of apoptosis in human PANC1 cells at 30 uM after 24 hrs by 7-AAD-based FACS flow cytometric analysis (reference value: 5.18%); type: functional
[40] = Cytotoxicity against human A172 cells assessed as growth inhibition after 48 hrs by MTT assay; conditions: A 172, 48 h
[41] = tested on: PANC-1; assay: Induction of mitochondrial transmembrane depolarization in human PANC1 cells at 30 uM after 24 hrs by JC1 staining-based flow cytometric analysis (reference value: 2.7%); type: functional
[42] = tested on: PANC-1; assay: Induction of apoptosis in human PANC1 cells at 30 uM after 24 hrs by dUTP-FITC staining-based TUNEL assay (reference value: 0.17%); type: functional
[43] = Cytotoxicity against human U87MG cells assessed as growth inhibition after 48 hrs by MTT assay; conditions: U-87 MG
[44] = tested on: A549; assay: Cytotoxicity against human A549 cells assessed as growth inhibition after 48 hrs by MTT assay; conditions: A549, 48 h
[45] = tested on: T98G; assay: Induction of mitochondrial transmembrane depolarization in human T98G cells at 30 uM after 24 hrs by JC1 staining-based flow cytometric analysis (reference value: 10.26%); type: functional
[46] = tested on: U-373MG ATCC; assay: Cytotoxicity against human U373MG cells assessed as induction of morphological changes at 30 uM after 12 hrs by phase contrast microscopic analysis; type: functional, cell-based
Procedure, shortened: (§4)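 U373MG glioma cells exposed to 30 μM for 3 or 12 h; shape and density examined by phase contrast microscopy against untreated cells.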

[47] = tested on: U-373MG ATCC; assay: Cytotoxicity against human U373MG cells assessed as induction of morphological changes at 30 uM after 3 hrs by phase contrast microscopic analysis; type: functional, cell-based; procedure, shortened: as §4
[48] = tested on: U-373MG ATCC; assay: Cytotoxicity against human U373MG cells assessed as induction of morphological changes at 30 uM up to 24 hrs by phase contrast microscopic analysis; type: functional, cell-based

CC(C)=CCC[C@]1(C)C=Cc2c(c(C)cc3c4ccccc4n(C)c23)O1
Activity [1]: inactive | Activity [2]: inactive | growth inhibition (GI) [3]: Active | growth inhibition (GI) [4]: Active | Activity [5]: inactive | Activity [6]: inactive | Activity [7]: inactive | Activity [8]: inactive | growth inhibition (GI) [9]: Active | Activity [10]: inactive | Activity [11]: inactive | Activity [12]: inactive | growth inhibition (GI) [13]: Active | Activity [14]: inactive | Activity [15]: inactive | growth inhibition (GI) [16]: Active | Activity [17]: Active | Activity [18]: inactive | Activity [19]: inactive

CC(C)=CCC[C@]1(C)C=Cc2c(c(C)cc3c2[nH]c2ccccc23)O1
Activity [1]: Active | IC50 [20]: 25 µM | Activity [21]: 10.13% | IC50 [22]: 25 µM | Activity [2]: Active | growth inhibition (GI) [23]: tde | IC50 [24]: 25 µM | IC50 [25]: 25 µM | Activity [5]: Active | Activity [6]: Active | IC50 [26]: 25 µM | Activity [7]: Active | Activity [8]: Active | Activity [10]: Active | Activity [27]: 9.58% | Activity [11]: Active | IC50 [28]: 25 µM | Activity [12]: Active | IC50 [29]: 25 µM | IC50 [30]: 25 µM | IC50 [31]: 25 µM | IC50 [32]: 25 µM | IC50 [33]: 25 µM | IC50 [34]: 25 µM | IC50 [35]: 25 µM | IC50 [36]: 25 µM | IC50 [37]: 25 µM | Activity [14]: Active | IC50 [38]: 25 µM | Activity [39]: 17.06% | IC50 [40]: 25 µM | Activity [41]: 15.3% | Activity [42]: 1.13% | Activity [15]: inactive | IC50 [43]: 25 µM | Activity [17]: Active | Activity [18]: Active | IC50 [44]: 25 µM | Activity [19]: Active | Activity [45]: 16.72%

CC(=O)Oc1ccc2c(c1)[nH]c1c3c(c(C)cc12)O[C@](C)(CCC=C(C)C)C=C3
growth inhibition (GI) [3]: Active | growth inhibition (GI) [4]: Active | growth inhibition (GI) [9]: Active | growth inhibition (GI) [13]: Active | Activity [46]: Active | Activity [47]: inactive | Activity [48]: Active | growth inhibition (GI) [16]: Active
